# Source: ChEMBL document CHEMBL4396885, “Thioether-based 2-aminobenzamide derivatives: Novel HDAC inhibitors with potent in vitro and in vivo antitumor activity” (Eur J Med Chem, 2019)
# Experiments:
# [1] = target: Histone deacetylase 3/NCoR1 (Homo sapiens, UniProt O15379); experiment: Inhibition of recombinant human HDAC3/NCOR1 assessed as decrease in deacetylation of FLUOR DE LYS SIRT1 substrate preincubated for 10 mins followed by substrate addition and measured after 30 mins by fluorescence based assay; format: protein-complex assay
# Histone deacetylase 8 = target: T1, Histone deacetylase 8 (Homo sapiens, UniProt Q9BY41); experiment: Inhibition of recombinant human HDAC8 assessed as decrease in deacetylation of FLUOR DE LYS substrate preincubated for 10 mins followed by substrate addition and measured after 30 mins by fluorescence based assay
# T1 sequence (Q9BY41 whole entry): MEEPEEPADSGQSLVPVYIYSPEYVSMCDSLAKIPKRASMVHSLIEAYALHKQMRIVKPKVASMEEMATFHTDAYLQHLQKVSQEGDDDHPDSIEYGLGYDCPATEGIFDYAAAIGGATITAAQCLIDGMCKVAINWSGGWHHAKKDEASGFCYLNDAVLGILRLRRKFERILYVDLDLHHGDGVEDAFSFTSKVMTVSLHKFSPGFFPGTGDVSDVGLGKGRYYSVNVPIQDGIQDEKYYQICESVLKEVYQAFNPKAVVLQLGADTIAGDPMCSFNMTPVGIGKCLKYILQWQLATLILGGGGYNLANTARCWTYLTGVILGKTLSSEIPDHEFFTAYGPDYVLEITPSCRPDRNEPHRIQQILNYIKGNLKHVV
# Histone deacetylase 2 = Histone deacetylase 2 (Homo sapiens, UniProt Q92769); experiment: Inhibition of recombinant human HDAC2 assessed as decrease in deacetylation of FLUOR DE LYS Green substrate preincubated for 10 mins followed by substrate addition and measured after 30 mins by fluorescence based assay
# Histone deacetylase 1 = Histone deacetylase 1 (Homo sapiens, UniProt Q13547); experiment: Inhibition of recombinant human His tagged HDAC1 expressed in baculovirus infected insect cells assessed as decrease in deacetylation of FLUOR DE LYS Green substrate preincubated for 10 mins followed by substrate addition and measured after 30 mins by fluorescence based assay
# A549 [2] = experiment: Antiproliferative activity against human A549 cells assessed as growth inhibition at 2 uM after 72 hrs by CCK-8 assay relative to control; format: functional; conditions: A549, 72 h, read-out: GI
# A549 [3] = experiment: Antiproliferative activity against human A549 cells assessed as growth inhibition at 8 uM after 72 hrs by CCK-8 assay relative to control; format: functional; conditions: A549, 72 h, read-out: GI
# A-375 [4] = experiment: Antiproliferative activity against human A375 cells assessed as growth inhibition at 2 uM after 72 hrs by CCK-8 assay relative to control; format: functional; conditions: A-375, 72 h, read-out: GI
# A-375 [5] = experiment: Antiproliferative activity against human A375 cells assessed as growth inhibition at 8 uM after 72 hrs by CCK-8 assay relative to control; format: functional; conditions: A-375, 72 h, read-out: GI
# SMMC-7721 [6] = experiment: Antiproliferative activity against human SMMC7721 cells assessed as growth inhibition at 2 uM after 72 hrs by CCK-8 assay relative to control; format: functional; conditions: SMMC-7721, 72 h, read-out: GI
# SMMC-7721 [7] = experiment: Antiproliferative activity against human SMMC7721 cells assessed as growth inhibition at 8 uM after 72 hrs by CCK-8 assay relative to control; format: functional; conditions: SMMC-7721, 72 h, read-out: GI
# HCT-116 [8] = experiment: Antiproliferative activity against human HCT116 cells assessed as growth inhibition at 2 uM after 72 hrs by CCK-8 assay relative to control; format: functional; conditions: HCT-116, 72 h, read-out: GI
# HCT-116 [9] = experiment: Antiproliferative activity against human HCT116 cells assessed as growth inhibition at 8 uM after 72 hrs by CCK-8 assay relative to control; format: functional; conditions: HCT-116, 72 h, read-out: GI
# HeLa [10] = experiment: Antiproliferative activity against human HeLa cells assessed as growth inhibition at 2 uM after 72 hrs by CCK-8 assay relative to control; format: functional; conditions: read-out: GI
# HeLa [11] = experiment: Antiproliferative activity against human HeLa cells assessed as growth inhibition at 8 uM after 72 hrs by CCK-8 assay relative to control; format: functional; conditions: read-out: GI
# A549 [12] = experiment: Antiproliferative activity against human A549 cells assessed as decrease in cell viability after 72 hrs by CCK-8 assay; format: functional, cell-based; conditions: A549, 72 h
# Summary of the method: (§1)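 Cells grown to 70–85% confluence (A375, A549, HCT116 in RPMI1640; HeLa, SMMC7721 in DMEM; 10% FBS, 37 °C, 5% CO2), seeded 4000/well, dosed after 12 h across a concentration range, incubated 72 h, then CCK-8 for 1 h; absorbance at 450 nm. IC50 as mean ± SD of three separate experiments.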
# A-375 [13] = experiment: Antiproliferative activity against human A375 cells assessed as decrease in cell viability after 72 hrs by CCK-8 assay; format: functional, cell-based; conditions: A-375, 72 h; summary of the method: as §1
# SMMC-7721 [14] = experiment: Antiproliferative activity against human SMMC7721 cells assessed as decrease in cell viability after 72 hrs by CCK-8 assay; format: functional, cell-based; conditions: SMMC-7721, 72 h; summary of the method: as §1
# HCT-116 [15] = experiment: Antiproliferative activity against human HCT116 cells assessed as decrease in cell viability after 72 hrs by CCK-8 assay; format: functional, cell-based; conditions: HCT-116, 72 h; summary of the method: as §1
# HeLa [16] = experiment: Antiproliferative activity against human HeLa cells assessed as decrease in cell viability after 72 hrs by CCK-8 assay; format: functional, cell-based; summary of the method: as §1
# [17] = target: T2, Protein deacetylase HDAC6 (Homo sapiens, UniProt Q9UBN7); experiment: Inhibition of recombinant human His tagged HDAC6 expressed in baculovirus infected insect cells assessed as decrease in deacetylation of FLUOR DE LYS SIRT1 substrate by measuring decrease in fluorescence preincubated for 10 mins followed by substrate addition and measured after 30 mins by fluorescence based assay
# T2 sequence (Q9UBN7 whole entry): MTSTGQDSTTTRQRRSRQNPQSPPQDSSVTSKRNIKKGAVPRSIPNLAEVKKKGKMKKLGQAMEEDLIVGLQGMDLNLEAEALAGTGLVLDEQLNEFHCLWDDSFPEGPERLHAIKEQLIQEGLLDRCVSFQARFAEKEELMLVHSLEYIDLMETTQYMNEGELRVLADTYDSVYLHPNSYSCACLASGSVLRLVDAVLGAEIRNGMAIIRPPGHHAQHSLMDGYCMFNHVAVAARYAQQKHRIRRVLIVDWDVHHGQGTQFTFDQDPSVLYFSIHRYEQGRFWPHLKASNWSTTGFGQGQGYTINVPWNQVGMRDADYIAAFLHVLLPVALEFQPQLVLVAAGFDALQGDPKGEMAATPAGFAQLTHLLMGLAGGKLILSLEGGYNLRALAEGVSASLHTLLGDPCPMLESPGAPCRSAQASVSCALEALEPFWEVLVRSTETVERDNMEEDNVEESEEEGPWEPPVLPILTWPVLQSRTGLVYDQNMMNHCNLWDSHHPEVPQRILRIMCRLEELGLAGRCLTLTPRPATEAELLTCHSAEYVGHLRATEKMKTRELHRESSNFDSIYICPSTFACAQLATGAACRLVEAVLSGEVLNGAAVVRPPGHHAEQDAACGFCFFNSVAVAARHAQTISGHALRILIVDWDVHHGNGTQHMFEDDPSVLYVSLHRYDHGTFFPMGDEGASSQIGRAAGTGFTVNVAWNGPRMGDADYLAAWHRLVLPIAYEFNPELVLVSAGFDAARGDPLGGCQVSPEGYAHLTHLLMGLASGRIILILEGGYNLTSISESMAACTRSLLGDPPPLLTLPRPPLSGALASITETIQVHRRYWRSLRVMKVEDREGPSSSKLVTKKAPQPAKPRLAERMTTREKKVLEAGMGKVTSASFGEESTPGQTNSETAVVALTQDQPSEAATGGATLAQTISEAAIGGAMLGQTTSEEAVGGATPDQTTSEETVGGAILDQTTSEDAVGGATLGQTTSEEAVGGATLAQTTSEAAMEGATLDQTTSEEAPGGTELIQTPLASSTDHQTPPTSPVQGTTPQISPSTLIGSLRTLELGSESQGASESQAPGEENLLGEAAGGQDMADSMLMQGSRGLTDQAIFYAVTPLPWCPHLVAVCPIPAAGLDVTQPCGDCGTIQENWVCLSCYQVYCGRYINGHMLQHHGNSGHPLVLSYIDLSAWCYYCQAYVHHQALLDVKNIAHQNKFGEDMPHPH
# Histone deacetylase = experiment: Inhibition of HDAC in human HeLa cell nuclear extract assessed as decrease in deacetylation of FLUOR DE LYS Green substrate preincubated for 10 mins followed by substrate addition and measured after 30 mins by fluorescence based assay; format: cell-free
# NIH3T3 = experiment: Cytotoxicity against mouse NIH/3T3 cells assessed as reduction in cell viability after 72 hrs by CCK-8 assay; format: cell-based; conditions: NIH3T3, 72 h
# Chain of Histone deacetylase 2 (Q92769 whole entry): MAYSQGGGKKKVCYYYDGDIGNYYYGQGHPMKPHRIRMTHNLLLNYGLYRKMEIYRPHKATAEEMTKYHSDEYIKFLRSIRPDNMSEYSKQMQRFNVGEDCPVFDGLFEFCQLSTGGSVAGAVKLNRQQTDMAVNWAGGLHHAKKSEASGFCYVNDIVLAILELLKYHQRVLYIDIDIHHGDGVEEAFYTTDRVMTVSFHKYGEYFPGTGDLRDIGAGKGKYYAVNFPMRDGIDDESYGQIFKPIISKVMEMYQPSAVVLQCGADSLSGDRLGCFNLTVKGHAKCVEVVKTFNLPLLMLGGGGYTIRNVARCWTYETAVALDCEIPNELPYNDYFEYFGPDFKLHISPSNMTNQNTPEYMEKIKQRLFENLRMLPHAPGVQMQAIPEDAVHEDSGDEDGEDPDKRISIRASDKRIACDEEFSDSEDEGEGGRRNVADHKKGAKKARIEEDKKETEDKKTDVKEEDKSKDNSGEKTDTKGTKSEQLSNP
# Chain of Histone deacetylase 1 (Q13547 whole entry): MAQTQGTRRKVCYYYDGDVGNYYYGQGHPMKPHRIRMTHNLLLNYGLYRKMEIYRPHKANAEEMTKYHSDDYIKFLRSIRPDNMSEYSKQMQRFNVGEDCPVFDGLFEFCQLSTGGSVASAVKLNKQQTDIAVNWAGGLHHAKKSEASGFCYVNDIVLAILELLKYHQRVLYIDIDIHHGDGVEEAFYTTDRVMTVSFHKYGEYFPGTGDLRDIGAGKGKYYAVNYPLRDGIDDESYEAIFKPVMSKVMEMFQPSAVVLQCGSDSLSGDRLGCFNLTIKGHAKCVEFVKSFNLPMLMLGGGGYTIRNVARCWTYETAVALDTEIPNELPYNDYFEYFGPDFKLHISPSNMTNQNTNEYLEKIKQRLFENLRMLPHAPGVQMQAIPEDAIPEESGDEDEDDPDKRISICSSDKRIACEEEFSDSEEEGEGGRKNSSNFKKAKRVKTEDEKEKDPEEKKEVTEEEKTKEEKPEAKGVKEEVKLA
# Chain of Histone deacetylase 3/NCoR1 (O15379 whole entry): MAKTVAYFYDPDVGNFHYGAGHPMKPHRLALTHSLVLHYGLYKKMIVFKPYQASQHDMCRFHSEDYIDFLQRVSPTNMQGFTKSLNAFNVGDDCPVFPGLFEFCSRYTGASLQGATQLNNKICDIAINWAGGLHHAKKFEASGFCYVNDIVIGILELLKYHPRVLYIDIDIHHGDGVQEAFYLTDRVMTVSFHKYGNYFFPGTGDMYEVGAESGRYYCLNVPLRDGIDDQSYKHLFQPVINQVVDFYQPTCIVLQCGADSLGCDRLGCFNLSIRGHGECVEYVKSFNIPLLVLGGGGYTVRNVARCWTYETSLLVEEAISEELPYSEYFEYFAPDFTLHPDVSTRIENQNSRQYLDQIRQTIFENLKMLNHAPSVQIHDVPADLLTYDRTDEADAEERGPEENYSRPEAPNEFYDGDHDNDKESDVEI
# Chain of Histone deacetylase 3/NCoR1 (O75376 whole entry, further chain): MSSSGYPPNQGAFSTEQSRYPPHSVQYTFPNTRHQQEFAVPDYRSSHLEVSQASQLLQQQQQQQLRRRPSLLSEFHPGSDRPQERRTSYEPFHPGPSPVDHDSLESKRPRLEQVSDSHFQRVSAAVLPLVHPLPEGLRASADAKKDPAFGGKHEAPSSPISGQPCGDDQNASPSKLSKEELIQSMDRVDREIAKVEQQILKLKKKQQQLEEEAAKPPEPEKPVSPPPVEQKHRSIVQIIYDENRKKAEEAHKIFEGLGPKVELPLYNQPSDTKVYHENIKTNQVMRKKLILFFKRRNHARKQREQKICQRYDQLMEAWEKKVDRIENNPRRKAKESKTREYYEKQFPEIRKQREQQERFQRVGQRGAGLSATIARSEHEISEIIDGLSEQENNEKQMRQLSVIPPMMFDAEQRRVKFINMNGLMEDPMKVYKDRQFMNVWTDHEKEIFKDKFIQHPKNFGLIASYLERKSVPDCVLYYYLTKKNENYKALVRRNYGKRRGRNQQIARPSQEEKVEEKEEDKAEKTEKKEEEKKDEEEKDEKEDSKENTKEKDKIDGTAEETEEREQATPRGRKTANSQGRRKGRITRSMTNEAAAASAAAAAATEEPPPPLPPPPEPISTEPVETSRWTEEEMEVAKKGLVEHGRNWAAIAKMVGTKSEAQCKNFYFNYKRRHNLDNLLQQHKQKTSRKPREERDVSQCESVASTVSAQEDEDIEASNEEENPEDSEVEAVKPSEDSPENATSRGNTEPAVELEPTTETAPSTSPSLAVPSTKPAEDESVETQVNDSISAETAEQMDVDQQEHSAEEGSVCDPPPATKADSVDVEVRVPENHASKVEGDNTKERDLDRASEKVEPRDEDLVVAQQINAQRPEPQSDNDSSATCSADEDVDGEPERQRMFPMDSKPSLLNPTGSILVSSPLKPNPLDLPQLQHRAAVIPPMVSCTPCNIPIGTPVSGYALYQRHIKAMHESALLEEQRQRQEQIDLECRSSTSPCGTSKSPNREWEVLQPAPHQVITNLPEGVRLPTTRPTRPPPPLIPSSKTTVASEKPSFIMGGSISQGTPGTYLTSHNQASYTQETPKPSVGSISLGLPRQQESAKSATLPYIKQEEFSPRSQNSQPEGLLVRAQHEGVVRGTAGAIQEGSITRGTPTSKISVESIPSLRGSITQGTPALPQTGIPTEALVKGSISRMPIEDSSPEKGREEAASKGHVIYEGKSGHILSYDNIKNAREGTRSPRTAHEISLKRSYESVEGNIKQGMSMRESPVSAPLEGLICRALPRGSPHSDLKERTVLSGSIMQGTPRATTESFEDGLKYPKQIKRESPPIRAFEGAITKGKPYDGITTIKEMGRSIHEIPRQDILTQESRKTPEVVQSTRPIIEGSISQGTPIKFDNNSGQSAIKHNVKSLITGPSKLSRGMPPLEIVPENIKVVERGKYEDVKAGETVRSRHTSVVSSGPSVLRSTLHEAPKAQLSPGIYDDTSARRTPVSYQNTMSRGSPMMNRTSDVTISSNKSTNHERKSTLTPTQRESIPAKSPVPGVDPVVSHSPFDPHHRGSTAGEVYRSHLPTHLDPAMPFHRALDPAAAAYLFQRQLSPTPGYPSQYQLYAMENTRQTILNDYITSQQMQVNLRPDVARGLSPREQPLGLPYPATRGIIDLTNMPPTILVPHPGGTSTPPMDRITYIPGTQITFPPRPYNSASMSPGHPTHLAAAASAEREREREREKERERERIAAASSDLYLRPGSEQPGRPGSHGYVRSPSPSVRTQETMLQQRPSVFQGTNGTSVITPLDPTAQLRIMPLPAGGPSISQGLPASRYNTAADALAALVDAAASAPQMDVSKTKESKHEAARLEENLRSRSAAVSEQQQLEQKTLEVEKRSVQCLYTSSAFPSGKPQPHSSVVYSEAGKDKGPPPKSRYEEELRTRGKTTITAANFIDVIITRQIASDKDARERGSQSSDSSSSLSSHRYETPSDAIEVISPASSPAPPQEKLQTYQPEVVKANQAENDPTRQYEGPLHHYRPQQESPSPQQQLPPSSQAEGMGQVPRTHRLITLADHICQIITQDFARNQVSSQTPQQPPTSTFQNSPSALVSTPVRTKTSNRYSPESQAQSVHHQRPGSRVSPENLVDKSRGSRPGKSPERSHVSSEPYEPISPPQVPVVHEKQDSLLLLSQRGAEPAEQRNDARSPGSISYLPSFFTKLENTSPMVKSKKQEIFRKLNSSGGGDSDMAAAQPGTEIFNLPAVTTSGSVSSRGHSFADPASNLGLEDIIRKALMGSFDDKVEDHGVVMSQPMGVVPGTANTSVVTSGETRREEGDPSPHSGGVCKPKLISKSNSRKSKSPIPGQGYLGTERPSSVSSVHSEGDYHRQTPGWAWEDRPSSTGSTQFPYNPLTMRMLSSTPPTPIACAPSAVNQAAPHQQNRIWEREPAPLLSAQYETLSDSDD
IC50 [1],IC50 (Histone deacetylase 8),IC50 (Histone deacetylase 2),IC50 (Histone deacetylase 1),IC50 (A549 [12]),IC50 (A-375 [13]),IC50 (SMMC-7721 [14]),IC50 (HCT-116 [15]),IC50 (HeLa [16]),IC50 [17],SMILES,inhibition of growth at 2 µM (A549 [2]),inhibition of growth at 8 µM (A549 [3]),inhibition of growth at 2 µM (A-375 [4]),inhibition of growth at 8 µM (A-375 [5]),inhibition of growth at 2 µM (SMMC-7721 [6]),inhibition of growth at 8 µM (SMMC-7721 [7]),inhibition of growth at 2 µM (HCT-116 [8]),inhibition of growth at 8 µM (HCT-116 [9]),inhibition of growth at 2 µM (HeLa [10]),inhibition of growth at 8 µM (HeLa [11]),other results
0.381 µM,> 32 µM,0.139 µM,0.02 µM,2.89 µM,3.67 µM,2.76 µM,2.49 µM,2.09 µM,> 32 µM,Cc1cc(C)cc(SCc2ccc(C(=O)Nc3ccccc3N)cc2)c1,33.3%,78.5%,48.5%,74.7%,29.1%,85.1%,3.22%,72.9%,40.1%,78.8%,IC50 (Histone deacetylase): 10.72 µM; IC50 (NIH3T3): 3.34 µM
0.274 µM,> 32 µM,0.441 µM,0.011 µM,0.97 µM,1.55 µM,1.89 µM,1.14 µM,1.14 µM,> 32 µM,Nc1ccccc1NC(=O)c1ccc(CSc2nccc(C(F)(F)F)n2)cc1,75.4%,95.1%,54.4%,80.1%,66.1%,80.6%,82.7%,93.1%,68.3%,83.4%,IC50 (Histone deacetylase): 1.995 µM; IC50 (NIH3T3): 1.85 µM
,,,,3.27 µM,3.7 µM,3.74 µM,2.63 µM,4.25 µM,,Cc1ccc(SCc2ccc(C(=O)Nc3ccccc3N)cc2)cc1,40.5%,78.3%,17.5%,67%,25.1%,82.7%,74.8%,84%,33.8%,79.2%,
,,,,3.25 µM,2.86 µM,4.88 µM,2.81 µM,6.43 µM,,Nc1ccccc1NC(=O)c1ccc(CSCCc2ccccc2)cc1,44.9%,84.1%,21.8%,69.9%,28.1%,77.9%,30.5%,81.3%,27.7%,74.8%,
